Results: ChEMBL document CHEMBL1932958, “Analogs of pentamidine as potential anti-Pneumocystis chemotherapeutics” (Eur J Med Chem, 2012)

Tests used:
[1] = system: Pneumocystis carinii; assay: Antipneumocystis activity against Pneumocystis carinii assessed as reduction of ATP level after 72 hrs by bioluminescent assay; format: functional, organism-based
Procedure, shortened: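 P. carinii from corticosteroid-immunosuppressed male CD rat lungs (methylprednisolone 20 mg/kg weekly, inoculated intratracheally or intranasally), cryopreserved, thawed at 37°C, 5 × 10^7 nuclei/ml in RPMI-1640 with 20% calf serum; 5% CO2, 37 °C. Screened at 100 µg/ml; titrated if ATP fell ≥50%. ATPlite luciferin-luciferase luminescence at 72 h; triplicate wells, 3 assays, two batches; IC50 by linear regression of % ATP decrease vs log concentration.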

[2] = Cytotoxicity against rat L2 cells; format: cell-based
[3] = system: A549; assay: Cytotoxicity against human A549 cells; format: cell-based

Structure (SMILES) | IC50 [1] | IC50 [2] | IC50 [3]
CN(CCOc1ccc(C(=N)N)cc1)CCOc1ccc(C(=N)N)cc1.Cl.Cl | 1.73 µM | > 100 µg/mL | > 100 µg/mL
COc1cc(C(=N)N)ccc1OCCN(C)CCOc1ccc(C(=N)N)cc1OC.Cl.Cl | 3.41 µM | > 100 µg/mL | > 100 µg/mL
COc1cc(C(=N)N)cc(OC)c1OCCN(C)CCOc1c(OC)cc(C(=N)N)cc1OC.Cl.Cl | 6.26 µM | > 100 µg/mL | > 100 µg/mL
CN(CCCCCN(C)c1ccc(C(=N)N)cc1)c1ccc(C(=N)N)cc1.Cl.Cl | 1.99 µM | 47.1 µg/mL | > 100 µg/mL
Cl.Cl.N=C(N)c1ccc(NCCOCCNc2ccc(C(=N)N)cc2)cc1 | 1.11 µM | 36.9 µg/mL | > 100 µg/mL
Cl.Cl.N=C(N)c1ccc(OCCOCCOc2ccc(C(=N)N)cc2)cc1 | 2.13 µM | > 100 µg/mL | > 100 µg/mL
COc1cc(C(=N)N)ccc1OCCOCCOc1ccc(C(=N)N)cc1OC.Cl.Cl | 4.21 µM | > 100 µg/mL | > 100 µg/mL
COc1cc(C(=N)N)cc(OC)c1OCCOCCOc1c(OC)cc(C(=N)N)cc1OC.Cl.Cl | 13 µM | > 100 µg/mL | > 100 µg/mL
COc1cc(C(=N)N)cc(OC)c1OCCCCCOc1c(OC)cc(C(=N)N)cc1OC.Cl.Cl | 3 µM | 17.8 µg/mL | > 100 µg/mL
Cl.Cl.N=C(N)c1ccc(OCCSCCOc2ccc(C(=N)N)cc2)cc1 | 1.18 µM | > 100 µg/mL | > 100 µg/mL
Cl.Cl.N=C(N)c1ccc(OCCN(CCOc2ccc(C(=N)N)cc2)S(=O)(=O)c2ccccc2)cc1 | 1.33 µM | > 100 µg/mL | > 100 µg/mL
COc1cc(C(=N)N)ccc1OCCN(CCOc1ccc(C(=N)N)cc1OC)S(=O)(=O)c1ccccc1.Cl.Cl | 2.66 µM | > 100 µg/mL | > 100 µg/mL
COc1cc(C(=N)N)cc(OC)c1OCCN(CCOc1c(OC)cc(C(=N)N)cc1OC)S(=O)(=O)c1ccccc1.Cl.Cl | 4.4 µM | > 100 µg/mL | > 100 µg/mL
COc1cc(C(=N)N)ccc1OCCN(CCOc1ccc(C(=N)N)cc1OC)S(=O)(=O)c1ccc(NC(C)=O)cc1.Cl.Cl | 3.71 µM | > 100 µg/mL | > 100 µg/mL
COc1cc(C(=N)N)cc(OC)c1OCCN(CCOc1c(OC)cc(C(=N)N)cc1OC)S(=O)(=O)c1ccc(N)cc1.Cl.Cl | 4.16 µM | > 100 µg/mL | > 100 µg/mL
Cl.Cl.N=C(N)c1ccc(C(=O)NCCCNC(=O)c2ccc(C(=N)N)cc2)cc1 | 2.99 µM | > 100 µg/mL | > 100 µg/mL
Cl.Cl.N=C(N)c1ccc(C(=O)NCCCCNC(=O)c2ccc(C(=N)N)cc2)cc1 | 3.58 µM | > 100 µg/mL | > 100 µg/mL
Cl.Cl.N=C(N)c1ccc(C(=O)NCCCCCNC(=O)c2ccc(C(=N)N)cc2)cc1 | 14.3 µM | > 100 µg/mL | > 100 µg/mL
Cl.Cl.N=C(N)c1ccc(C(=O)NCCCCCCNC(=O)c2ccc(C(=N)N)cc2)cc1 | 9.15 µM | > 100 µg/mL | > 100 µg/mL
